Laboratory results taken from ChEMBL document CHEMBL4312003, “Optimization of biaryloxazolidinone as promising antibacterial agents against antibiotic-susceptible and antibiotic-resistant gram-positive bacteria” (Eur J Med Chem, 2020).
In brackets after ≈: the same amount, converted by molar mass.

What was measured:
Staphylococcus aureus [1] = assay: Antibacterial activity against Staphylococcus aureus ATCC 29213 assessed as complete reduction in bacterial cell growth by CLSI protocol based broth liquid microdilution method; format: functional
Method in brief: (§1)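 Broth liquid microdilution per CLSI guidelines; isolates identified on an automated MicroScan system before testing. MIC taken as lowest concentration giving total inhibition of bacterial growth, reported in μg/mL. S. aureus ATCC29213 run as the control strain.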

Staphylococcus aureus [2] = assay: Antibacterial activity against methicillin-resistant Staphylococcus aureus assessed as complete reduction in bacterial cell growth by CLSI protocol based broth liquid microdilution method; format: functional; method in brief: as §1
Staphylococcus aureus [3] = assay: Antibacterial activity against methicillin-sensitive Staphylococcus aureus assessed as complete reduction in bacterial cell growth by CLSI protocol based broth liquid microdilution method; format: functional; method in brief: as §1
Enterococcus faecalis [4] = assay: Antibacterial activity against linezolid-resistant Enterococcus faecalis assessed as complete reduction in bacterial cell growth by CLSI protocol based broth liquid microdilution method; format: functional; method in brief: as §1
Enterococcus faecium [5] = assay: Antibacterial activity against vancomycin-resistant Enterococcus faecium assessed as complete reduction in bacterial cell growth by CLSI protocol based broth liquid microdilution method; format: functional; method in brief: as §1
Staphylococcus aureus [6] = assay: Antibacterial activity against clinical isolates of methicillin-sensitive Staphylococcus aureus assessed as reduction in bacterial cell growth by CLSI protocol based broth microdilution method; format: functional; method in brief: as §1
Enterococcus faecalis [7] = assay: Antibacterial activity against clinical isolates of linezolid-resistant Enterococcus faecalis assessed as complete reduction in bacterial cell growth by CLSI protocol based broth liquid microdilution method; format: functional; method in brief: as §1
Enterococcus faecium [8] = assay: Antibacterial activity against clinical isolates of vancomycin-resistant Enterococcus faecium assessed as complete reduction in bacterial cell growth by CLSI protocol based broth liquid microdilution method; format: functional; method in brief: as §1
Staphylococcus aureus [9] = assay: Potency index, ratio of rade-zolid MIC to compound MIC for antibacterial activity against Staphylococcus aureus ATCC 29213 by CLSI protocol based broth liquid microdilution method; format: functional
Staphylococcus aureus [10] = assay: Potency index, ratio of rade-zolid MIC to compound MIC for antibacterial activity against methicillin-sensitive Staphylococcus aureus by CLSI protocol based broth liquid microdilution method; format: functional
Enterococcus faecalis [11] = assay: Potency index, ratio of rade-zolid MIC to compound MIC for antibacterial activity against linezolid-resistant Enterococcus faecalis by CLSI protocol based broth liquid microdilution method; format: functional
Enterococcus faecium [12] = assay: Potency index, ratio of rade-zolid MIC to compound MIC for antibacterial activity against vancomycin-resistant Enterococcus faecium by CLSI protocol based broth liquid microdilution method; format: functional
[13] = Stability in simulated gastric acid assessed as compound remaining at pH 1.2 incubated for 0.5 hrs; format: ADME; settings: read-out: Stability
[14] = Stability in simulated gastric acid assessed as compound remaining at pH 1.2 incubated for 1 hr; format: ADME; settings: read-out: Stability
[15] = Stability in simulated gastric acid assessed as compound remaining at pH 1.2 incubated for 1.5 hrs; format: ADME; settings: read-out: Stability
[16] = Stability in simulated gastric acid assessed as compound remaining at pH 1.2 incubated for 2 hrs; format: ADME; settings: read-out: Stability
HepG2 = assay: Cytotoxicity against human HepG2 cells assessed as reduction in cell viability incubated for 48 hrs by MTT assay; format: cell-based; settings: HepG2, 48 h
Method in brief: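 HepG2 cells were grown in RPMI1640 with 10% FBS and plated at about 4×10^4 cells/well in MEM. After 24 h at 37 °C in 5% CO2, compounds were added at the indicated final concentrations for 48 h. MTT was added (0.5 mg/mL final) for 4 h at 37 °C and the formazan dissolved in DMSO. Absorbance was read at 492 nm (630 nm reference). Each compound was tested three times; IC50 given as mean ± SD.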

[17] = Solubility of compound in water by UV spectrophotometric analysis; format: physicochemical
[18] = Stability in human liver microsomes assessed as half life at 1.5 uM preincubated for 5 mins with NADPH and measured after 45 mins by LC/MS analysis; format: ADME, Microsome; settings: for half-life at 1.5 µM: liver microsomes
Method in brief: (§2)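 Compound solution at 1.5 µM with 0.75 mg/mL microsomes (before NADPH addition) was preincubated 5 min at 37 °C. Reactions were started with NADPH (6 mM stock). Samples were quenched with acetonitrile containing internal standard at 0, 5, 15, 30 and 45 min, then centrifuged, and the supernatant was diluted with water for LC/MS. Runs were in duplicate. T1/2 = ln2/k from the log-linear slope, and CLint was derived from T1/2.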

[19] = Stability in human liver microsomes assessed as intrinsic clearance at 1.5 uM preincubated for 5 mins with NADPH and measured after 45 mins by LC/MS analysis; format: ADME, Microsome; settings: read-out: CLH; method in brief: as §2
[20] = Stability in human liver microsomes assessed as compound remaining at 1.5 uM preincubated for 5 mins with NADPH and measured after 45 mins by LC/MS analysis; format: ADME, Microsome; settings: for remaining at 0.75 h, 1.5 µM: liver microsomes, read-out: Stability; method in brief: as §2
MAO-A = target: T1, MAO-A (Homo sapiens, UniProt P21397); assay: Inhibition of recombinant human MAO-A (active motif 31502) at 30 uM using luciferin as substrate incubated for 15 mins followed by substrate addition and measured after 60 mins by luminescence based method relative to control; settings: probe luciferin
T1 sequence (P21397 whole entry): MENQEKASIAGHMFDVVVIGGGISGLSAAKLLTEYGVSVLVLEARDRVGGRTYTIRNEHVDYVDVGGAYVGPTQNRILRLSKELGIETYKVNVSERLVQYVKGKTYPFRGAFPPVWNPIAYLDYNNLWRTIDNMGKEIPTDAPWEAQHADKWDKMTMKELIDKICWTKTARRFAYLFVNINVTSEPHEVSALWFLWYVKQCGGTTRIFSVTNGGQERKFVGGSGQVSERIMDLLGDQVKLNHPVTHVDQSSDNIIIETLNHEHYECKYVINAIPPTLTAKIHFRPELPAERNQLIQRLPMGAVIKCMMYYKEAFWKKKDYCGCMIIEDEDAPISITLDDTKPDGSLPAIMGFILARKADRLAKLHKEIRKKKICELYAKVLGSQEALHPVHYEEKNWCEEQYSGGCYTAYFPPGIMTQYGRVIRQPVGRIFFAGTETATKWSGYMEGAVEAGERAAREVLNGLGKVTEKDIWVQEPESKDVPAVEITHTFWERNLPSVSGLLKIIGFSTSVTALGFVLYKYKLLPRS
Method in brief: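 Recombinant human MAO-A was measured with the MAO-Glo kit, modified. Compounds were in DMSO (1% DMSO final) and preincubated with enzyme 15 min at room temperature. Luciferin-derivative substrate was then added and the reaction run 60 min at room temperature. Luciferase detection reagent was added for 20 min and luminescence read. Buffer without enzyme served as the 100% inhibition control; DMSO alone as the no-inhibition control. Percent inhibition = (Max − signal)/(Max − Min)×100.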

Staphylococcus aureus [21] = assay: Antibacterial activity against clinical isolates of methicillin-resistant Staphylococcus aureus assessed as complete reduction in bacterial cell growth by CLSI protocol based broth liquid microdilution method; format: functional; method in brief: as §1

Row | Compound | MIC (Staphylococcus aureus [1]) [µg/mL] | MIC (Staphylococcus aureus [2]) [µg/mL] | MIC (Staphylococcus aureus [3]) [µg/mL] | MIC (Enterococcus faecalis [4]) [µg/mL] | MIC (Enterococcus faecium [5]) [µg/mL] | MIC (Staphylococcus aureus [6]) [µg/mL] | MIC (Enterococcus faecalis [7]) [µg/mL] | MIC (Enterococcus faecium [8]) [µg/mL] | Ratio (Staphylococcus aureus [9]) | Ratio (Staphylococcus aureus [10]) | Ratio (Enterococcus faecalis [11]) | Ratio (Enterococcus faecium [12]) | remaining at 0.5 h [13] [%] | remaining at 1 h [14] [%] | remaining at 1.5 h [15] [%] | remaining at 2 h [16] [%] | IC50 (HepG2) [µM] | solubility [17] [µg/mL] | CLint scaled at 1.5 µM [19] [mL/min/kg] | inhibition at 1 h, 30 µM (MAO-A) [%] | further results
1 | CC(=O)NC[C@H]1CN(c2ccc(-c3ccc(/C=N/N4CCOCC4)nc3)c(F)c2)C(=O)O1 | 0.125 (≈ 0.283 µM) | 0.125 (≈ 0.283 µM) | 0.25 (≈ 0.566 µM) | 0.25 (≈ 0.566 µM) | 0.25 (≈ 0.566 µM) | 0.25 to 0.5 (≈ 0.566 to 1.13 µM) | 0.25 to 0.5 (≈ 0.566 to 1.13 µM) | 1 (≈ 2.27 µM) | 2 - 4 | 2 - 4 | 2 - 4 | 2 - 4 | – | – | – | – | – | – | – | – | –
2 | CC(=O)NC[C@H]1CN(c2ccc(-c3ccc(/C=N/N4CCN(C)CC4)c(O)c3)c(F)c2)C(=O)O1 | 0.125 (≈ 0.266 µM) | 0.125 (≈ 0.266 µM) | 0.12 (≈ 0.256 µM) | 0.25 (≈ 0.532 µM) | 0.25 (≈ 0.532 µM) | 0.5 to 1 (≈ 1.06 to 2.13 µM) | 1 (≈ 2.13 µM) | 1 (≈ 2.13 µM) | – | – | – | – | 69.8 | 35 | 12.2 | 5.3 | > 25 | – | – | – | –
3 | CC(=O)NC[C@H]1CN(c2ccc(-c3ccc(/C=N/N4CCS(=O)(=O)CC4)nc3)c(F)c2)C(=O)O1 | 0.125 (≈ 0.255 µM) | 0.125 (≈ 0.255 µM) | 0.125 (≈ 0.255 µM) | 0.25 (≈ 0.511 µM) | 0.125 (≈ 0.255 µM) | 0.25 to 0.5 (≈ 0.511 to 1.02 µM) | 0.25 to 0.5 (≈ 0.511 to 1.02 µM) | 0.5 (≈ 1.02 µM) | 2 - 4 | 2 - 4 | 2 - 4 | 2 - 4 | 99.7 | 99.4 | 99.2 | 98.7 | > 25 | 68 (≈ 139 µM) | 4.25 | 72 | half-life at 1.5 µM [18]: 6.82 h; remaining at 0.75 h, 1.5 µM [20]: 93%
4 | CC(=O)NC[C@H]1CN(c2ccc(-c3ccc(/C=N/N4CCN(C)CC4)nc3)c(F)c2)C(=O)O1 | 0.125 (≈ 0.275 µM) | 0.125 (≈ 0.275 µM) | 0.125 (≈ 0.275 µM) | 0.25 (≈ 0.55 µM) | 0.25 (≈ 0.55 µM) | 2 (≈ 4.4 µM) | 0.25 to 0.5 (≈ 0.55 to 1.1 µM) | 0.25 to 0.5 (≈ 0.55 to 1.1 µM) | 2 - 4 | 2 - 4 | 2 - 4 | 2 - 4 | 98.3 | 96.8 | 96.2 | 95.8 | > 25 | 63 (≈ 139 µM) | 17.2 | 79 | MIC (Staphylococcus aureus [21]): 2 µg/mL (≈ 4.4 µM); half-life at 1.5 µM [18]: 1.68 h; remaining at 0.75 h, 1.5 µM [20]: 74.9%
5 | CC(=O)NC[C@H]1CN(c2ccc(-c3ccc(/C=N/N4CC[S+]([O-])CC4)c(O)c3)c(F)c2)C(=O)O1 | 0.25 (≈ 0.512 µM) | 0.125 (≈ 0.256 µM) | 0.25 (≈ 0.512 µM) | 0.25 (≈ 0.512 µM) | 0.25 (≈ 0.512 µM) | 0.5 (≈ 1.02 µM) | 0.5 (≈ 1.02 µM) | 0.5 (≈ 1.02 µM) | – | – | – | – | – | – | – | – | – | – | – | 88 | MIC (Staphylococcus aureus [21]): 0.5 to 1 µg/mL (≈ 1.02 to 2.05 µM)
6 | CC(=O)NC[C@H]1CN(c2ccc(-c3ccc(/C=N/N4CCSCC4)nc3)c(F)c2)C(=O)O1 | 0.125 (≈ 0.273 µM) | 0.125 (≈ 0.273 µM) | 0.25 (≈ 0.546 µM) | 0.25 (≈ 0.546 µM) | 0.25 (≈ 0.546 µM) | 0.25 to 0.5 (≈ 0.546 to 1.09 µM) | 0.5 (≈ 1.09 µM) | 1 (≈ 2.19 µM) | 2 - 4 | 2 - 4 | 2 - 4 | 2 - 4 | 99.4 | 99 | 98.6 | 98 | > 25 | 57 (≈ 125 µM) | 90.3 | 75 | t1/2 ([18]; microsomes, 0.75 h, 1.5 µM): 0.3207 h; Stability ([20]; microsomes, 0.75 h, 1.5 µM): 0.62%
7 | COC(=O)N1CCN(/N=C/c2ccc(-c3ccc(N4C[C@H](CNC(C)=O)OC4=O)cc3F)cc2O)CC1 | 0.5 (≈ 0.974 µM) | 0.5 (≈ 0.974 µM) | 0.5 (≈ 0.974 µM) | 0.5 (≈ 0.974 µM) | 0.5 (≈ 0.974 µM) | 2 (≈ 3.89 µM) | 2 (≈ 3.89 µM) | 2 (≈ 3.89 µM) | – | – | – | – | – | – | – | – | – | – | – | – | MIC (Staphylococcus aureus [21]): 2 µg/mL (≈ 3.89 µM)
8 | CC(=O)NC[C@H]1CN(c2ccc(N3CCOCC3)c(F)c2)C(=O)O1 [LINEZOLID] | 1 (≈ 2.96 µM) | 1 (≈ 2.96 µM) | 1 (≈ 2.96 µM) | > 16 | 2 (≈ 5.93 µM) | 1 to 4 (≈ 2.96 to 11.9 µM) | > 16 | 1 to 4 (≈ 2.96 to 11.9 µM) | – | – | – | – | – | – | – | – | > 25 | – | – | – | Stability ([18]; microsomes, 0.75 h, 1.5 µM): Stable
